Experimental data: the EternaBench riboswitch data

Test system: MS2 coat protein
Assay: apparent Kd, MS2 coat protein; higher = weaker binding; RNA-MaP array; FMN 200 µM where present
Summary of the method: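 Green signal from SNAP-549-labelled MS2 coat protein was normalised to red-channel RNA signal and to the median Fmax of control clusters. The protein was titrated from 0.7 or 1.5 nM, doubling to 3 µM, without and then with constant ligand, over designs transcribed by stalled E. coli RNA polymerase on Illumina sequencing-chip clusters, in 100 mM Tris-HCl pH 7.5, 80 mM KCl, 4 mM MgCl2, BSA, DTT, yeast tRNA and Tween-20. The apparent Kd is the median of filtered per-cluster binding-curve fits.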

[1] = designed as: OFF switch for flavin mononucleotide, no ligand
[2] = ligand present: flavin mononucleotide, designed as: OFF switch for flavin mononucleotide
[3] = designed as: ON switch for flavin mononucleotide, no ligand
[4] = ligand present: flavin mononucleotide, designed as: ON switch for flavin mononucleotide

| Sequence | apparent Kd [1] [nM] | apparent Kd [2] [nM] | apparent Kd [3] [nM] | apparent Kd [4] [nM] |
| --- | --- | --- | --- | --- |
| UGAUAGGACAGAGGAUAUACCGAUAGGAUCUACUAUCGAAGAAUCCUCACAUGAGGAUCACCCAUGUAGAAGGCUGUCCUAUCU | 41.6 | 678 |  |  |
| UGAUAGGACAGAGGAUAUACGUGCUAGAGAUACUAGCAAAAUAUCCUUACAUGAGGAUCACCCAUGUAGAAGGCUGUCCUAUCU | 20 | 20.2 |  |  |
| UGAUAGGACAGAGGAUAUACGUGCUAGAGAUACUAGCAAAAUUUCCUAACAUGAGGAUCACCCAUGUAGAAGGCUGUCCUAUCU | 6.73 | 14.2 |  |  |
| UGAUAGGACAGAGGAUAUACGUGCUGGAGAUACUAGCAAAGUAUCUCGACAUGAGGAUCACCCAUGUAGAAGGCUGUCCUAUCU | 25.2 | 89.4 |  |  |
| UGAUCACAUGAGGAUCACCCAUGUCAGGAUAUCUACAUUGAAGCUGCGGCUUCAAUGUAGAGAAGGGAUAUAAU | 99 | 229 |  |  |
| UGAUCGAGAGAUCUUAGAUUCUGGUAGGAUAUACAUAUAGUAAUAUAGACAUGAGGAUCACCCAUGUAGAAGGACUAGAGUCUA | 6.9 | 8.65 |  |  |
| UGAUCGAGAGAUCUUAGAUUCUGGUAGGAUAUGCAACAGUUGCGCUUUACAUGAGGAUCACCCAUGUAGAAGGACUAGAGUCUA | 5.86 | 6.1 |  |  |
| UGAUCUUACAUGAGGAUCACCCAUGUAGGCCAGUAACUAACCAGAAGGCACGUAGAGUACAACAGUGAGGAUAUGGAUGACAUA |  |  | 9.29 | 5.95 |
| UGAUGACCUGUACCUAGUUGGUGACAUGAGGAUCACCCAUGUCAGGAUAUCGGGUUUGAAAACAACGAGAAGGGACAACGGGCG | 12.6 | 13 |  |  |
| UGCAUCUGAGGAUAUCACAUGUGGAACAUGAGGAUCACCCAUGUGAUCCACAUGCCGUUGUGAGAAGGCAGUAAAA | 314 | 193 |  |  |
| UGCAUGUAAGGAUAUGCAUCCGCCAAAGAACCGGCGCCACAGCAGAAGGUACAUGAGGAUCACCCAUGUGUCCC | 15.1 | 29.1 |  |  |
| UGCCGUAGAGGAUAUACAUAGAAAUAGAUUCAUGUAAAACUACAUGAGGAUCACCCAUGUAGAAGGCUAUGGCU | 21.6 | 137 |  |  |
| UGCCUGAGUCGAGGAUAUUAUGGAUCAAUUAAUACAUGAGGAUCACCCAUGUAAUUAAUUUAACAUGAGAAGGUGACUCAGGCU |  |  | 12.2 | 10.2 |
| UGCGCUGAGGGAGGAUAUGACAUGAGGAUCACCCAUGUGAUAGGUUUCUUGUCAGAAGGCCCGCAUGUACCAAAUUAGGUUUGU | 94 | 126 |  |  |
| UGCUAAUUGUAGAAGGGUGACAUGAGGAUCACCCAUGUUCACAUGCGAUUUACGGCGCAUGUUCCACAGGAUAUACAGUUGAGU |  |  | 342 | 60.1 |
| UGCUACGUUUCGUAGCAGCUAGGUGAGGAUAUUCAAUUUUUCACAUGAGGAUCACCCAUGUAUGUGAAGAAGGCGCCUAGAAAA |  |  | 10.2 | 4.56 |
| UGCUGGUGACAGCAUCCAUCAAAACAUGAGGAUCACCCAUGUAGAAGGCUGUACGGUUACCGUACAGAGGAUAUACAAUGAUGC | 15.4 | 29.4 |  |  |
| UGCUGUGUCAGAGGAUAUACUACUAUAAUCCAUUGCAAAUAGCGAUGGACAUGAGGAUCACCCAUGUAGAAGGCUGUCACAGCA | 46.6 | 178 |  |  |
| UGCUGUGUCAGAGGAUAUACUCUAAUAAUCCAUUGCAAAUAGCGAUGGACAUGAGGAUCACCCAUGUAGAAGGCUGUCACAGCA | 73.6 | 140 |  |  |
| UGGACCGAGCUAUCGGUUGACUGGGAGGAUAUGACAUGAGGAUCACCCAUGUGGGAUCUAAAUUGUCAGAAGGCUCGAUCUGGG | 258 | 257 |  |  |
| UGGAGGUCAGGAUAUGCAUGGCGGGACUUGCGUCGUGGCGUGCAGAAGGGACAUGAGGAUCACCCAUGUGGAGC | 64.5 | 83.7 |  |  |

| Sequence | apparent Kd [1] [nM] | apparent Kd [2] [nM] | apparent Kd [3] [nM] | apparent Kd [4] [nM] |
| --- | --- | --- | --- | --- |
| UGGAUGUGGGUUCCACAUGAGGAUCACCCAUGUACCGAUGAGAGAAGGCGCGCUGGAUCACAGGGCGAGGAUAUCUACAUUCAA | 6.06 | 13.1 |  |  |
| UGGGAGCGAUAGAAGGCCGGGUUUCACAUGAGGAUCACCCAUGUGCGGGCCCUCUGUUGAAGGCUGGAGGAUAUAUCGUGCGGA | 14.5 | 7.39 |  |  |
| UGGGCGUGUGUCAGGAUAUGUGCUCUUCCUAGAGCGUAGAAGGGACAUGAGGAUCACCCAUGUCGAAUUGCCAA | 17.4 | 30.7 |  |  |
| UGGGUAAGUGUAGGAUAUUUAUAUUAAUAGUAUGGAGAAGGACAUGAGGAUCACCCAUGUACAGGGAGUUGCCCAUUUCCUCUC | 335 | 671 |  |  |
| UGGUACAUCGGAGGAUAUCAUGUAGAUACAUGAGGAUCACCCAUGUCGUACGAUAGUACGGAGAUUGAGAAGGCCGAUGUACCU |  |  | 30.5 | 16.6 |
| UGGUACAUGGGAGGAUAUGGGUUGAUAACAUGAGGAUCACCCAUGUUAAAUAUGCCUCUUGGCAACUAGAAGGCCCAUGUACCU |  |  | 512 | 41.8 |
| UGGUACUAGGGAGGAUAUGAGAAGAUACAUGAGGAUCACCCAUGUUUAAGAAUGCCGAGAGGCAACUAGAAGGCCCUAGUACCU |  |  | 7.85 | 5.23 |
| UGGUACUAGGGAGGAUAUGGGAAGAUACAUGAGGAUCACCCAUGUUAAAGAAUGCCGAGAGGCAACUAGAAGGCCCUAGUACCU |  |  | 293 | 16.3 |
| UGGUACUAGGGAGGAUAUGGGAAGAUACAUGAGGAUCACCCAUGUUUAAGAAUGCCGAGAGGCAACUAGAAGGCCCUAGGACCU |  |  | 434 | 18.5 |
| UGGUACUAGGGAGGAUAUGGGAAGAUACAUGAGGAUCACCCAUGUUUAAGAAUGCCGAGAGGCAACUAGAAGGCCCUAGUACCU |  |  | 1050 | 45.3 |
| UGGUACUAGGGAGGAUAUGGGAAGAUACAUGAGGAUCACCCAUGUUUAAGGAUGCCGAGAGGCAACUAGAAGGCCCUAGUACCU |  |  | 851 | 97 |
| UGGUACUAUGGAGGAUAUGGGAAGAUACAUGAGGAUCACCCAUGUUUAAGAAUGCCGAGAGGCAACUAGAAGGCCCUAGUACCU |  |  | 349 | 32.7 |
| UGGUCAUCAUCAGGAUAUUAACGUGGGCUACUUUAAGAAGGGAUAGUGGGAGAGGAUGUGAAACAUGAGGAUCACCCAUGUUGU |  |  | 15.7 | 12.3 |
| UGGUCAUGAUCAGGAUAUUAACAUGGGCUACAUUAAGAAGGGAUAGUGAGAUACGAACUGAAACAUGAGGAUCACCCAUGUGUU |  |  | 170 | 107 |
| UGGUCAUGAUCAGGAUAUUAACAUGGGCUACAUUAAGAAGGGAUAGUGAGAUACGAACUGAACGACAUGAGGAUCACCCAUGUA |  |  | 44.8 | 34.3 |
| UGGUCAUGAUCAGGAUAUUAACAUGGGCUACAUUAAGAAGGGAUAGUGAGAUGCGAACGGAACGACAUGAGGAUCACCCAUGUA |  |  | 44.6 | 35 |
| UGGUGAAGUGUAGGAUAUGGAGAUGGGUUUUGGCCAGAAGGACAUGAGGAUCACCCAUGUGGUAGAGGGUUGGUGGUGGCUCGU | 31.6 | 24.3 |  |  |
| UGUAACCAAGGAUAUACAUGAGGAUCACCCAUGUAAUGUAGUAUAGUGUGUGUGAGGUGUAGAAGGAGGGAUGU | 76.3 | 73.6 |  |  |
| UGUACUAUAAGGUUAAUUGUAUAUUGAGAAGGCAUACACAUGAGGAUCACCCAUGUAACAUGGAAUGAGGAUAUCAUUAUGUAC |  |  | 17.3 | 14.4 |
| UGUAUGGACAGAGGAUAUACGGAUAGGAUCUACUAUCUUCUUCAAAUAACAUGAGGAUCACCCAUGUAGAAGGCUGUCCAUACU | 16.1 | 35.1 |  |  |
